From ChEMBL document CHEMBL1949634, “Synthesis and evaluation of a novel series of indoloisoquinolines as small molecule anti-malarial leads” (Bioorg Med Chem Lett, 2012)
The source made the active and inactive calls. The calls are words filed in the database; no cut-off is given here.

Assays:
Format in all cases: functional, organism-based
Plasmodium falciparum [1] = assay: Anti-malarial activity against intraerythrocytic ring stage culture of chloroquine-resistant Plasmodium falciparum Dd2 after 48 hrs by lactate dehydrogenase assay; details: Dd2, 48 h
Summary of the method: (§1)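 Sorbitol-synchronised ring-stage parasites at 2% haematocrit and 1% parasitaemia, kept at 37 °C in 1% O2/3% CO2/96% N2, were given five-fold drug dilutions from 100 mM DMSO stocks for 48 h. Growth reference wells had no drug, and 0% wells had artemether at 100 nM. LDH was read with Malstat/APAD plus NBT/PES (1 h, dark, room temperature, A650). IC50 came from log dose–response curves of mean growth, n ≥ 6.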

Plasmodium falciparum [2] = assay: Anti-malarial activity against intraerythrocytic ring stage culture of chloroquine-sensitive Plasmodium falciparum 3D7 after 48 hrs by lactate dehydrogenase assay; details: 3D7, 48 h; summary of the method: as §1
Plasmodium falciparum [3] = assay: Anti-malarial activity against Plasmodium falciparum trophozoites assessed as induction of morphological changes at 5 uM

Which IC50 (Plasmodium falciparum [1]) does the source give for `C=CCOC[C@H]1Cc2c(n(CC3CCC3)c3ccccc23)[C@@H]2CCCC(=O)N12` here?
The IC50 was 7 µM.

`COC[C@H]1Cc2c(n(Cc3ccccc3)c3ccccc23)[C@@H]2CCCCN12` was tested. Which IC50 (Plasmodium falciparum [1]) did it give?
The IC50 was 3.3 µM.

For `O=C1CCC[C@@H]2c3c(c4ccccc4n3Cc3ccccc3)C[C@@H](COCc3ccccc3)N12`, which IC50 (Plasmodium falciparum [1]) is on record?
The IC50 was 12 µM.

How did the IC50 (Plasmodium falciparum [1]) turn out when `C=CCOC[C@H]1Cc2c(n(Cc3ccccc3)c3ccccc23)[C@@H]2CC=CC(=O)N12` was run?
The IC50 was 1.7 µM.

`C=CCOC[C@H]1Cc2c(n(CC3CCCCC3)c3ccccc23)[C@@H]2CCCC(=O)N12` was tested. Which IC50 (Plasmodium falciparum [1]) did it give?
The IC50 was 9 µM.

How did the IC50 (Plasmodium falciparum [2]) turn out when `C=CCOC[C@H]1Cc2c(n(Cc3ccccc3)c3ccccc23)[C@@H]2CCCC(=O)N12` was run?
The IC50 was 1.7 µM.

What about the IC50 (Plasmodium falciparum [1]) of the same compound?
The IC50 was 1.3 µM.

With `O=C1CCC[C@H]2c3[nH]c4ccccc4c3C[C@H](CO)N12` as the compound, how does the IC50 (Plasmodium falciparum [1]) read?
The IC50 was 56 µM.

With `O=C1CCC[C@H]2c3c(c4ccccc4n3Cc3ccccc3)C[C@H](COCC3CCCCC3)N12` as the compound, how does the IC50 (Plasmodium falciparum [1]) read?
Its IC50 is 19 µM.

`C=CCOC[C@@H]1Cc2c(n(Cc3ccccc3)c3ccccc23)[C@H]2CCCC(=O)N12` was tested. Which IC50 (Plasmodium falciparum [1]) did it give?
The IC50 was 35 µM.

For `C=CCOC[C@@H]1Cc2c(n(CC=C)c3ccccc23)[C@H]2CCCC(=O)N12`, which IC50 (Plasmodium falciparum [1]) is on record?
The IC50 was 16 µM.

`C=CCn1c2c(c3ccccc31)C[C@H](CO)N1C(=O)CCC[C@@H]21` was tested. Which IC50 (Plasmodium falciparum [1]) did it give?
Its IC50 is 41 µM.

For `CCCOC[C@H]1Cc2c(n(Cc3ccccc3)c3ccccc23)[C@@H]2CCCC(=O)N12`, which IC50 (Plasmodium falciparum [1]) is on record?
The IC50 was 2.8 µM.

How did the IC50 (Plasmodium falciparum [1]) turn out when `COC[C@@H]1Cc2c(n(Cc3ccccc3)c3ccccc23)[C@H]2CCCC(=O)N12` was run?
Its IC50 is 32 µM.

For `C=C[C@H]1CC(=O)N2[C@@H](COCc3ccccc3)Cc3c(n(Cc4ccccc4)c4ccccc34)[C@@H]2C1`, which IC50 (Plasmodium falciparum [1]) is on record?
The IC50 was 13 µM.

Which IC50 (Plasmodium falciparum [1]) does the source give for `C=C[C@@H]1CC(=O)N2[C@H](COCc3ccccc3)Cc3c(n(Cc4ccccc4)c4ccccc34)[C@H]2C1` here?
Its IC50 is 20 µM.

With `O=C1CCC[C@H]2c3c(c4ccccc4n3Cc3ccccc3)C[C@H](CO)N12` as the compound, how does the IC50 (Plasmodium falciparum [1]) read?
The IC50 was 5 µM.

What does the source list for `O=C1CCC[C@H]2c3c(c4ccccc4n3Cc3ccccc3)C[C@H](COCc3ccccc3)N12`?
IC50 (Plasmodium falciparum [1]): 3.5 µM; Activity (Plasmodium falciparum [3]): Active

How did the IC50 (Plasmodium falciparum [1]) turn out when `O=C1CCC[C@@H]2c3[nH]c4ccccc4c3C[C@@H](CO)N12` was run?
The IC50 was 71 µM.

For `COC[C@H]1Cc2c(n(C)c3ccccc23)[C@@H]2CCCC(=O)N12`, which IC50 (Plasmodium falciparum [2]) is on record?
Its IC50 is 41 µM.

What about the IC50 (Plasmodium falciparum [1]) of the same compound?
The IC50 was 29 µM.

Which IC50 (Plasmodium falciparum [1]) does the source give for `C=CCOC[C@H]1Cc2c(n(Cc3ccncc3)c3ccccc23)[C@@H]2CCCC(=O)N12` here?
Its IC50 is 2.1 µM.

How did the IC50 (Plasmodium falciparum [1]) turn out when `C=CCOC[C@H]1Cc2c(n(Cc3ccccc3)c3ccccc23)[C@@H]2C[C@@H](C=C)CC(=O)N12` was run?
Its IC50 is 1.1 µM.

And the Activity (Plasmodium falciparum [3])?
Its Activity is “Active”.

With `O=C1C=CC[C@H]2c3c(c4ccccc4n3Cc3ccccc3)C[C@H](COCc3ccccc3)N12` as the compound, how does the IC50 (Plasmodium falciparum [1]) read?
The IC50 was 3.6 µM.

Which IC50 (Plasmodium falciparum [2]) does the source give for `COC[C@H]1Cc2c(n(Cc3ccccc3)c3ccccc23)[C@@H]2CCCC(=O)N12` here?
Its IC50 is 2.3 µM.

What about the IC50 (Plasmodium falciparum [1]) of the same compound?
Its IC50 is 1.3 µM.

With `COC[C@@H]1Cc2c(n(C)c3ccccc23)[C@H]2CCCC(=O)N12` as the compound, how does the IC50 (Plasmodium falciparum [1]) read?
The IC50 was 30 µM.

With `C=CCOC[C@H]1Cc2c(n(Cc3ccccc3)c3ccccc23)[C@@H]2CCCCN12` as the compound, how does the IC50 (Plasmodium falciparum [1]) read?
The IC50 was 1.5 µM.

Which IC50 (Plasmodium falciparum [1]) does the source give for `C=CCOC[C@H]1Cc2c(n(CC=C)c3ccccc23)[C@@H]2CCCC(=O)N12` here?
Its IC50 is 13 µM.
